pIC50: −log10 of the molar value. The source made the active and inactive calls. The calls are words filed in the database; no cut-off is given here.
What was measured:
[1] = Cytotoxicity against human HepG2.2.15 cells; type: cell-based, HepG2 2.2.15
Hepatitis B virus [2] = assay: Antiviral activity against Hepatitis B virus infected in human HepG2.2.15 cells assessed as inhibition of viral replication after 7 days by RT-PCR analysis; type: functional, organism-based; conditions: for pIC50: HepG2.2.15, 168 h
[3] = target: Core antigen (Hepatitis B virus) (UniProt Q03732); assay: Inhibition of GFP-fused Hepatitis B Virus capsid expressed in HEK293T cells at 50 uM after 48 hrs relative to control; type: cell-based
Chain of Core antigen (Hepatitis B virus) (Q03732 as listed by the source): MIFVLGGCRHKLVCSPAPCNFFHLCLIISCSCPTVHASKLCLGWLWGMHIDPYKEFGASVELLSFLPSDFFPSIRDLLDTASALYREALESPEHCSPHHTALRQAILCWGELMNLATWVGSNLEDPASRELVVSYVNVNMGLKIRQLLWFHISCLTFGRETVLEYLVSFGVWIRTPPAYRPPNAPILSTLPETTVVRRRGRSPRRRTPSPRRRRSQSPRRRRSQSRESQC
Outline: (§1)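 BiFC assay: HBc fused to Venus fragments VN (1–154) and VC (155–239) were co-transfected into 293T cells, then compounds were added. The dose series used 0, 0.5, 5 and 50 μM; SAR used 50 μM as percent inhibition. After 48 h, reconstituted fluorescence was read as mean fluorescent intensity on a plate reader, with fluorescence microscopy images.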

[4] = target: Core antigen (Hepatitis B virus) (UniProt Q03732); assay: Inhibition of dimerization of HA-tagged Hepatitis B Virus capsid (HBVcAg-C155-239) expressed in HEK293T cells at 50 to 100 uM after 48 hrs by co-immunoprecipitation assay; type: cell-based
Outline: (§2)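 HEK293T cells were co-transfected with HBc-VN-HA and HBc-VC-FLAG, then treated with DMSO or compound. After 48 h, lysates were co-immunoprecipitated with anti-HA beads and analysed by immunoblot.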

[5] = Acute toxicity in BALB/c mouse assessed as effect on body weight at 500 to 1000 mg/kg, ip measured after 2 weeks; type: organism-based; conditions: in vivo, 336 h
Outline: (§3)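 Male Balb/c mice, 5 animals, given a single intraperitoneal injection at 0, 500 or 1000 mg/kg. Body weight followed for two weeks. On day 14, blood was taken for hepatic and renal function (AST, ALT, BUN, creatinine). Heart, liver, lung, spleen and kidney were sectioned, HE-stained and examined.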

[6] = target: Core antigen (Hepatitis B virus) (UniProt Q03732); assay: Inhibition of GFP-fused Hepatitis B Virus capsid (HBVcAg-VFP-C155-239) expressed in HEK293T cells assessed as reduction in capsid assembly after 48 hrs by fluorescence microscopic analysis; type: cell-based; outline: as §1
[7] = Acute toxicity in BALB/c mouse assessed as effect on heart at 500 to 1000 mg/kg, ip measured on day 14 by hematoxylin and eosin staining based assay; type: organism-based; conditions: in vivo; outline: as §3
[8] = target: Core antigen (Hepatitis B virus) (UniProt Q03732); assay: Inhibition of dimerization of HA-tagged Hepatitis B Virus capsid (HBVcAg-N1-154) expressed in HEK293T cells at 50 to 100 uM after 48 hrs by co-immunoprecipitation assay; type: cell-based; outline: as §2
[9] = Hepatic toxicity in BALB/c mouse assessed as effect on ALT levels at 500 to 1000 mg/kg, ip measured on day 14; type: organism-based; conditions: in vivo; outline: as §3
[10] = Renal toxicity in BALB/c mouse assessed as effect on CRE levels at 500 to 1000 mg/kg, ip measured on day 14; type: organism-based; conditions: in vivo; outline: as §3
[11] = Acute toxicity in BALB/c mouse assessed as effect on lung at 500 to 1000 mg/kg, ip measured on day 14 by hematoxylin and eosin staining based assay; type: organism-based; conditions: in vivo; outline: as §3
Hepatitis B virus [12] = assay: Antiviral activity against Hepatitis B virus infected in BALB/c mouse injected with replication-competent HBV DNA plasmid HBV-1.2mer assessed as reduction in HBsAg replication at 30 mg/kg, iv measured after 2 weeks by ELISA; type: functional, organism-based
Outline: (§4)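 BALB/c transgenic mice carrying the replication-competent HBV-1.2mer plasmid were bled at day 0 for HBV DNA copies and randomly split into two groups of 3 males. Each group got 30 mg/kg compound or DMSO by tail vein, every 2 days, for 2 weeks. Blood was then collected. HBV DNA was measured by real-time PCR and HBsAg by ELISA.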

[13] = Renal toxicity in BALB/c mouse assessed as effect on BUN levels at 500 to 1000 mg/kg, ip measured on day 14; type: organism-based; conditions: in vivo; outline: as §3
[14] = target: Core antigen (Hepatitis B virus) (UniProt Q03732); assay: Inhibition of GFP-fused Hepatitis B Virus capsid (HBVcAg-GFP-N1-154) expressed in HEK293T cells assessed as reduction in capsid assembly after 48 hrs by fluorescence microscopic analysis; type: cell-based; outline: as §1
Hepatitis B virus [15] = assay: Antiviral activity against Hepatitis B virus infected in human […] assessed as reduction in viral DNA replication at 30 mg/kg dosed orthotopically every 3 days for 4 weeks by RT-PCR analysis; type: functional, organism-based
[16] = target: Core antigen (Hepatitis B virus) (UniProt Q03732); assay: Inhibition of dimerization of HA-tagged Hepatitis B Virus capsid (HBVcAg-N1-154) expressed in HEK293T cells at 50 to 100 uM after 48 hrs by Western blot analysis; type: cell-based
Outline: (§5)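 HEK293T cells were transfected with HBc-VN-HA or HBc-VC-FLAG and treated with DMSO, 50 or 100 μM compound. After 48 h, lysates were western blotted with anti-HA, anti-FLAG and anti-GAPDH.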

[17] = Acute toxicity in BALB/c mouse assessed as effect on liver at 500 to 1000 mg/kg, ip measured on day 14 by hematoxylin and eosin staining based assay; type: organism-based; conditions: in vivo; outline: as §3
Hepatitis B virus [18] = assay: Antiviral activity against Hepatitis B virus infected in BALB/c mouse injected with replication-competent HBV DNA plasmid HBV-1.2mer assessed as reduction in viral DNA replication at 30 mg/kg, iv measured after 2 weeks by RT-PCR analysis; type: functional, organism-based; outline: as §4
[19] = target: Core antigen (Hepatitis B virus) (UniProt Q03732); assay: Inhibition of aggregation of HBV capsid (1 to 149 residues) expressed in Escherichia coli assessed as induction of abnormal capsid morphology at 0.2 to 50 uM by TEM analysis
Outline: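 His-tagged Cp149 was expressed in E. coli (IPTG 1 mM), Ni-affinity purified and kept in PBS. Cp149 (10 μM) in 50 mM HEPES pH 7.5 was preincubated 1 h with compound (0.2–50 μM) or DMSO. Assembly was started with NaCl to 50 mM and equilibrated 60 h at 23 °C. Grids were stained with 2% uranyl acetate and viewed by TEM.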

[20] = target: Core antigen (Hepatitis B virus) (UniProt Q03732); assay: Inhibition of dimerization of HA-tagged Hepatitis B Virus capsid (HBVcAg-C155-239) expressed in HEK293T cells at 50 to 100 uM after 48 hrs by Western blot analysis; type: cell-based; outline: as §5
[21] = Hepatic toxicity in BALB/c mouse assessed as effect on AST levels at 500 to 1000 mg/kg, ip measured on day 14; type: organism-based; conditions: in vivo; outline: as §3
[22] = Acute toxicity in BALB/c mouse assessed as effect on kidney at 500 to 1000 mg/kg, ip measured on day 14 by hematoxylin and eosin staining based assay; type: organism-based; conditions: in vivo; outline: as §3
[23] = Acute toxicity in BALB/c mouse assessed as effect on spleen at 500 to 1000 mg/kg, ip measured on day 14 by hematoxylin and eosin staining based assay; type: organism-based; conditions: in vivo; outline: as §3

CC(C)(C)OC(=O)Nc1ncc(C(Oc2ccc3cc(Br)ccc3c2)c2ccc(Cl)cc2)s1 (stereo unspecified)
CC50 [1]: > 50 µM | pIC50 (Hepatitis B virus [2]): 5.64 | inhibition [3]: 55%

O=S(=O)(Nc1ncc(C(Oc2ccc3cc(Br)ccc3c2)c2ccc(Cl)cc2)s1)c1cccc2cccnc12 (stereo unspecified)
inhibition [4]: Active | Activity [5]: Non-Toxic | inhibition [6]: Dose-dependent effect | Activity [7]: Non-Toxic | CC50 [1]: > 50 µM | inhibition [8]: Active | Activity [9]: Non-Toxic | Activity [10]: Non-Toxic | Activity [11]: Non-Toxic | inhibition (Hepatitis B virus [2]): Dose-dependent effect | pIC50 (Hepatitis B virus [2]): 6.74 | Activity (Hepatitis B virus [12]): Active | Activity [13]: Non-Toxic | inhibition [14]: Dose-dependent effect | Activity (Hepatitis B virus [15]): Active | inhibition [16]: Active | Activity [17]: Non-Toxic | Activity (Hepatitis B virus [18]): Active | inhibition [19]: Active | inhibition [20]: Active | inhibition [3]: 63% | Activity [21]: Non-Toxic | Activity [22]: Non-Toxic | Activity [23]: Non-Toxic

O=C(Nc1ncc(Cc2ccc(Cl)cc2)s1)c1cccs1
CC50 [1]: > 50 µM | pIC50 (Hepatitis B virus [2]): 5.44 | inhibition [3]: 59%

COc1ccc(C(=O)Nc2ncc(C(Nc3cccc4ccccc34)c3ccc(Cl)cc3)s2)cc1 (stereo unspecified)
CC50 [1]: > 50 µM | pIC50 (Hepatitis B virus [2]): 5.16 | inhibition [3]: 69%

O=C(Nc1ncc(C(Oc2ccc3cc(Br)ccc3c2)c2ccc(Cl)cc2)s1)c1ccc(F)cc1Br (stereo unspecified)
CC50 [1]: > 50 µM | pIC50 (Hepatitis B virus [2]): 5.45 | inhibition [3]: 65%

CCOC(=O)C1=C(CN2CCOCC2)NC(c2nccs2)=NC1c1ccc(F)cc1Br (stereo unspecified)
Activity (Hepatitis B virus [2]): Dose-dependent effect

COc1ccc(C(=O)Nc2ncc(C(Oc3ccc4cc(Br)ccc4c3)c3ccc(Cl)cc3)s2)cc1 (stereo unspecified)
CC50 [1]: > 50 µM | pIC50 (Hepatitis B virus [2]): 5.84 | inhibition [3]: 54%

O=S(=O)(Nc1ncc(C(Oc2ccc3cc(Br)ccc3c2)c2ccc(Cl)cc2)s1)c1ccccc1 (stereo unspecified)
CC50 [1]: > 50 µM | pIC50 (Hepatitis B virus [2]): 5.63 | inhibition [3]: 63%

CC(C)(C)OC(=O)Nc1ncc(C(Oc2ccc(Br)cc2)c2ccc(Cl)cc2)s1 (stereo unspecified)
CC50 [1]: > 50 µM | inhibition [3]: inactive

O=C(Nc1ncc(Cc2ccc(F)cc2)s1)c1cccs1
CC50 [1]: > 500 µM | pIC50 (Hepatitis B virus [2]): 5.21

Cc1cc(Br)cc(OC(c2ccc(Cl)cc2)c2cnc(NC(=O)OC(C)(C)C)s2)c1 (stereo unspecified)
CC50 [1]: > 50 µM | inhibition [3]: inactive

COc1ccc(C(=O)Nc2ncc(C(Oc3ccc4cc(Br)ccc4c3)c3ccc(Br)cc3)s2)cc1 (stereo unspecified)
CC50 [1]: > 50 µM | inhibition [3]: 78%
